Two molecules from ChEMBL document CHEMBL4406821, “Novel dual inhibitors targeting CDK4 and VEGFR2 synergistically suppressed cancer progression and angiogenesis” (Eur J Med Chem, 2019) can be followed below.

Calls of active or inactive are those of the source. The rule behind the calls is not given here.

One data set deals with MDA-MB-231. The data set is described as follows: Induction of cell cycle arrest in human MDA-MB-231 cells assessed as accumulation in G2/M phase at 40 nM incubated for 36 hrs by propidium iodide staining based flow cytometry. The data set is classed as functional. In outline: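 Cells were treated with graded concentrations for 36 h, then fixed overnight in 70% ice-cold ethanol at 4°C and resuspended in PBS. Staining used 50 µg/ml PI plus 5 µg/ml RNase at 37°C for 30 min. DNA content was analysed by FACS to give G0/G1, S and G2/M fractions.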

In data set [1] the target is RAC-alpha serine/threonine-protein kinase (Homo sapiens) (UniProt P31749). The data set is described as follows: Inhibition of recombinant human PKBalpha at 1 uM using as CKRREILSRRPSYRK substrate incubated for 60 mins in presence of [gamma-33P]-ATP by scintillation counting method relative to control.
RAC-alpha serine/threonine-protein kinase (Homo sapiens), sequence (P31749 whole entry): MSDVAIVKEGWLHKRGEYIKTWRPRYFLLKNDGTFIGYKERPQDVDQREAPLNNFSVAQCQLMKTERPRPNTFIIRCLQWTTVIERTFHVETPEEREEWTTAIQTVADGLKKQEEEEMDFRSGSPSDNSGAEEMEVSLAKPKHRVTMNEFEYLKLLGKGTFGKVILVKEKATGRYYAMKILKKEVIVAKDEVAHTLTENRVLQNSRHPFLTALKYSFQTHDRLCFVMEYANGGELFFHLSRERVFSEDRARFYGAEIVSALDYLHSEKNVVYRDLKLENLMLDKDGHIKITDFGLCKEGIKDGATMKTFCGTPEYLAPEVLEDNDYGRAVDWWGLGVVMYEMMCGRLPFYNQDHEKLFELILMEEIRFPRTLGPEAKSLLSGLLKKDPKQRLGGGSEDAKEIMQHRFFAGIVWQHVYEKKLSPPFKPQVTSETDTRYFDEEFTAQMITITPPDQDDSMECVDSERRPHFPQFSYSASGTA
Data set [2] has as its target Ribosomal protein S6 kinase alpha-1 (Homo sapiens) (UniProt Q15418). The data set is described as follows: Inhibition of recombinant human full length RSK1 at 1 uM using KKKNRTLSVA as substrate incubated for 40 mins in presence of [gamma-33P]-ATP by scintillation counting method relative to control. Put shortly:
(§1)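 Tested at a single 1 uM in an outsourced commercial kinase-profiling panel, read as percent inhibition. Each value is the mean of two independent experiments.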

Data set [3] concerns the target Serine/threonine-protein kinase PLK3 (Homo sapiens) (UniProt Q9H4B4). The data set is described as follows: Inhibition of recombinant human PLK3 (19 to 301 residues) at 1 uM using casein as substrate incubated for 40 mins in presence of [gamma-33P]-ATP by scintillation counting method relative to control.
The test system of data set [4] is Mast/stem cell growth factor receptor Kit (Homo sapiens), P10721 [D816H]. The data set is described as follows: Inhibition of recombinant human cKIT D816H mutant (544 to end residues) at 1 uM using GGMEDIYFEFMGG as substrate incubated for 40 mins in presence of [gamma-33P]-ATP by scintillation counting method relative to control. Put shortly: as §1
Mast/stem cell growth factor receptor Kit (Homo sapiens), P10721 [D816H], sequence (P10721 whole entry D816H): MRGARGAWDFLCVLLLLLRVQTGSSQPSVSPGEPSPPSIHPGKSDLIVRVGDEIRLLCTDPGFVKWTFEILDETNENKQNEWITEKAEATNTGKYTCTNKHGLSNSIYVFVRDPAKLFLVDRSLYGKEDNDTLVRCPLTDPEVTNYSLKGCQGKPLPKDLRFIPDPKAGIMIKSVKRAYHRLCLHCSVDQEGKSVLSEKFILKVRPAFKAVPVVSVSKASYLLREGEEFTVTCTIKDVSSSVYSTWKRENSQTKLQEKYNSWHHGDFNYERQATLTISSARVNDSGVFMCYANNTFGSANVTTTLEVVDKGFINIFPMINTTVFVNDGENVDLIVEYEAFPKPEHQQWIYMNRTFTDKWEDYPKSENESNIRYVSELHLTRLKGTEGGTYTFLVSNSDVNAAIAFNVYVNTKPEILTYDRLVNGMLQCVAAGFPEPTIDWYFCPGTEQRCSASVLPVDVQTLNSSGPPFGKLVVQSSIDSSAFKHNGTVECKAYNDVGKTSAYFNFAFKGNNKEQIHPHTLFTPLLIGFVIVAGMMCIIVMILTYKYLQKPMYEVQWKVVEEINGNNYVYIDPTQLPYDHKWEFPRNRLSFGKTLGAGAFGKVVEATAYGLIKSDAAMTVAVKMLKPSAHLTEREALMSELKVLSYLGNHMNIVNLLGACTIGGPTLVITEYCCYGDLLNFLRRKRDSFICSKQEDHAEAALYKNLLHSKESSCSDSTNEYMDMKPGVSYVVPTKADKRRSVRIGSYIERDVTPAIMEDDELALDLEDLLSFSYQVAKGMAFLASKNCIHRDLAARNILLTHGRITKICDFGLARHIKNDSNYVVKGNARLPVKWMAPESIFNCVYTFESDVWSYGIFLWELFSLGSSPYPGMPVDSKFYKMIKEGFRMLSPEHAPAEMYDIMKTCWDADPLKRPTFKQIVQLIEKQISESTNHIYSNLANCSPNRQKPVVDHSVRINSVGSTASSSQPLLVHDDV
Data set [5] addresses Receptor tyrosine-protein kinase erbB-2 (Homo sapiens) (UniProt P04626). The data set is described as follows: Inhibition of recombinant human ERBB2 (676 to end residues) at 1 uM using poly (Glu, Tyr) 4:1 as substrate incubated for 40 mins in presence of [gamma-33P]-ATP by scintillation counting method relative to control.
Data set [6] addresses MAP kinase-interacting serine/threonine-protein kinase 2 (Homo sapiens) (UniProt Q9HBH9). The data set is described as follows: Inhibition of recombinant human full length MNK2 at 1 uM using myelin basic protein as substrate incubated for 40 mins in presence of [gamma-33P]-ATP by scintillation counting method relative to control.
In data set [7] the target is Testis-specific serine/threonine-protein kinase 3 (Homo sapiens) (UniProt Q96PN8). Description: Inhibition of recombinant human full length TSSK3 at 1 uM using AMARAASAAALARRR as substrate incubated for 40 mins in presence of [gamma-33P]-ATP by scintillation counting method relative to control. Put shortly:
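Single-point inhibition at 1 uM measured in a commercial kinase profiling panel (KinaseProfiler); each value is the mean of two independent experiments.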

Data set [8] deals with Tyrosine-protein kinase SYK (Homo sapiens) (UniProt P43405). Description: Inhibition of recombinant human full length SYK at 1 uM using poly(Glu, Tyr) 4:1 as substrate incubated for 40 mins in presence of [gamma-33P]-ATP by scintillation counting method relative to control.
The target of data set [9] is Mitogen-activated protein kinase 1 (Homo sapiens) (UniProt P28482). Description: Inhibition of recombinant human full length MAPK2 at 1 uM using myelin basic protein as substrate incubated for 40 mins in presence of [gamma-33P]-ATP by scintillation counting method relative to control. Put shortly:
as §1

Data set [10] is described as follows: AUMC (0 to t) in Sprague-Dawley rat at 10 mg/kg, iv by HPLC-MS analysis. The data set is classed as ADME, organism-based. As to conditions: in vivo. Put shortly:
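Rats fitted with jugular vein catheters for serial blood sampling. Compound dissolved in saline with 5% (v/v) DMSO and given as a single 10 mg/kg dose iv or po after an overnight fast, n = 5 per group. Plasma isolated at once and measured by HPLC with tandem MS detection. Parameters derived by noncompartmental fitting.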

Data set [11] addresses Vascular endothelial growth factor receptor 2 (Homo sapiens, UniProt P35968). Description: Inhibition of VEGFR2 in HUVEC cells assessed as reduction in Src phosphorylation at 20 to 40 nM incubated for 48 hrs by Western blot analysis. The data set is classed as cell-based. In outline: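 HUVECs were maintained in 1640 medium with 10% FBS. They were treated with graded concentrations for 48 h, PBS-washed and lysed in RIPA buffer. Immunoblots were probed for total and phospho VEGFR2, STAT3, Akt, Erk1 and Src, each at 1:1000. β-actin served as loading control.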

Data set [12] deals with Cyclin-dependent kinase 1/cyclin B1 (Homo sapiens, UniProt P06493). Description: Inhibition of recombinant human full length CDK1/CyclinB using histone H1 as substrate incubated for 40 mins in presence of [gamma-33P]-ATP by scintillation counting method. The data set is classed as protein-complex assay.
Data set [13] concerns the target Mitogen-activated protein kinase 14 (Homo sapiens) (UniProt Q16539). Description: Inhibition of recombinant human full length SAPK2a at 1 uM using myelin basic protein as substrate incubated for 40 mins in presence of [gamma-33P]-ATP by scintillation counting method relative to control. Put shortly:
as §1

Data set [14] concerns the target Ephrin type-A receptor 2 (Homo sapiens) (UniProt P29317). The data set is described as follows: Inhibition of recombinant human EPhA2 (596 to 900 residues) at 1 uM using poly(Glu, Tyr) 4:1as substrate incubated for 40 mins in presence of [gamma-33P]-ATP by scintillation counting method relative to control.
The target in data set [15] is Ephrin type-A receptor 7 (Homo sapiens) (UniProt Q15375). The data set is described as follows: Inhibition of recombinant human EPhA7 (613 to 909 residues) at 1 uM using KTFCGTPEYLAPEVRREPRILSEEEQEMFRDFDYIADWC as substrate incubated for 40 mins in presence of [gamma-33P]-ATP by scintillation counting method relative to control.
Data set [16] has as its target Protein kinase C eta type (Homo sapiens) (UniProt P24723). The data set is described as follows: Inhibition of recombinant human full length PKCeta (2 to end residues) at 1 uM using ERMRPRKRQGSVRRRV as substrate incubated for 40 mins in presence of [gamma-33P]-ATP by scintillation counting method relative to control.
The target in data set [17] is RAF proto-oncogene serine/threonine-protein kinase (Homo sapiens) (UniProt P04049). Description: Inhibition of recombinant human cRaf (306 to end residues) at 1 uM using unactive MEK1 as substrate incubated for 40 mins in presence of [gamma-33P]-ATP by scintillation counting method relative to control.
Data set [18] addresses 5'-AMP-activated protein kinase catalytic subunit alpha-2 (Homo sapiens) (UniProt P54646). Description: Inhibition of recombinant full length human AMPKalpha2 at 1 uM using AMARAASAAALAR as substrate incubated for 40 mins in presence of [gamma-33P]-ATP by scintillation counting method relative to control. Put shortly:
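Kinase panel profiling at 1 μM performed by Eurofins KinaseProfiler; percent inhibition reported as mean of two independent experiments.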

Protein kinase C eta type (Homo sapiens), sequence (P24723 whole entry): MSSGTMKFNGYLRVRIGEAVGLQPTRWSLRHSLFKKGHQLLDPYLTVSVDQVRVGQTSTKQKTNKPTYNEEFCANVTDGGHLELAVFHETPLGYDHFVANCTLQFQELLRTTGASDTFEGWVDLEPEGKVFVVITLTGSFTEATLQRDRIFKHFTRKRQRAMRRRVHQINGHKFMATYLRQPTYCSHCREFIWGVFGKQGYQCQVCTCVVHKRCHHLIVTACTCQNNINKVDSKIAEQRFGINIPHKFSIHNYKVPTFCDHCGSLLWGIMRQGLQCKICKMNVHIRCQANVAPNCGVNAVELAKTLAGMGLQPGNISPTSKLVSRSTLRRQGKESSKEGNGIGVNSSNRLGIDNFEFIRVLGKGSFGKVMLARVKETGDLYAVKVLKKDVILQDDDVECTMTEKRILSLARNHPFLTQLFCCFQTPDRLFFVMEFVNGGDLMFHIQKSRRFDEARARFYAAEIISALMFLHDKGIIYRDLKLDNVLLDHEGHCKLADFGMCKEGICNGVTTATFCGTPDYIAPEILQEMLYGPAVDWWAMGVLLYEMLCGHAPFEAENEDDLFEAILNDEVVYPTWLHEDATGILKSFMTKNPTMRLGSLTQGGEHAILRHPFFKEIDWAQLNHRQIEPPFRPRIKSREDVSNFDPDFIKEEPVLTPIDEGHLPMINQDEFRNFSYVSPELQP
Testis-specific serine/threonine-protein kinase 3 (Homo sapiens), sequence (Q96PN8 whole entry): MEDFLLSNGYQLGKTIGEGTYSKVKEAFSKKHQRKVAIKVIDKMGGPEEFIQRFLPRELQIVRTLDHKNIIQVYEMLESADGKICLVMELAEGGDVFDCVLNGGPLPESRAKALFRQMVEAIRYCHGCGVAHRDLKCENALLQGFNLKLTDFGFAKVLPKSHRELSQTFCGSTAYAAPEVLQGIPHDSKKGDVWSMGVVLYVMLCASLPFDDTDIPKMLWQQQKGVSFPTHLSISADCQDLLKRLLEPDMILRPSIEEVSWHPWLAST
Ribosomal protein S6 kinase alpha-1 (Homo sapiens), sequence (Q15418 whole entry): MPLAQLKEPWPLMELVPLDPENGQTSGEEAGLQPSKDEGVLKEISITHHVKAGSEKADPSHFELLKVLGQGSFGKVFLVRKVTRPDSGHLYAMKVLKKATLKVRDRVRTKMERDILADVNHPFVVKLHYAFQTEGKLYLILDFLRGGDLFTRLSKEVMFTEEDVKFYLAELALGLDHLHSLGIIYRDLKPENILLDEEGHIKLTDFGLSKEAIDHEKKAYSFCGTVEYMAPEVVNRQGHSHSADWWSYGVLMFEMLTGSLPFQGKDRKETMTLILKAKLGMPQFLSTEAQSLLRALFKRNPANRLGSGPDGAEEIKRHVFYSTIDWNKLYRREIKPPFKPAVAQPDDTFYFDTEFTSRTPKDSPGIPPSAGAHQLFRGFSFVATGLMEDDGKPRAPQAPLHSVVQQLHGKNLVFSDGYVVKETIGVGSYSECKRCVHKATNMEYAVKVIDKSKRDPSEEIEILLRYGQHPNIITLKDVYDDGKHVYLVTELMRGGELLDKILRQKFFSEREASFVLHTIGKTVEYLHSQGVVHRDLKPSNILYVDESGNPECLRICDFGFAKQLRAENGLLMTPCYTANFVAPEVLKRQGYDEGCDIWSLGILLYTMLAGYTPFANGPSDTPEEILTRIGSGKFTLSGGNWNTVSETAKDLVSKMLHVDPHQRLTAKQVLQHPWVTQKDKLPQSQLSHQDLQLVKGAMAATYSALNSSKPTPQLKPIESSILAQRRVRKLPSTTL
Receptor tyrosine-protein kinase erbB-2 (Homo sapiens), sequence (P04626 whole entry): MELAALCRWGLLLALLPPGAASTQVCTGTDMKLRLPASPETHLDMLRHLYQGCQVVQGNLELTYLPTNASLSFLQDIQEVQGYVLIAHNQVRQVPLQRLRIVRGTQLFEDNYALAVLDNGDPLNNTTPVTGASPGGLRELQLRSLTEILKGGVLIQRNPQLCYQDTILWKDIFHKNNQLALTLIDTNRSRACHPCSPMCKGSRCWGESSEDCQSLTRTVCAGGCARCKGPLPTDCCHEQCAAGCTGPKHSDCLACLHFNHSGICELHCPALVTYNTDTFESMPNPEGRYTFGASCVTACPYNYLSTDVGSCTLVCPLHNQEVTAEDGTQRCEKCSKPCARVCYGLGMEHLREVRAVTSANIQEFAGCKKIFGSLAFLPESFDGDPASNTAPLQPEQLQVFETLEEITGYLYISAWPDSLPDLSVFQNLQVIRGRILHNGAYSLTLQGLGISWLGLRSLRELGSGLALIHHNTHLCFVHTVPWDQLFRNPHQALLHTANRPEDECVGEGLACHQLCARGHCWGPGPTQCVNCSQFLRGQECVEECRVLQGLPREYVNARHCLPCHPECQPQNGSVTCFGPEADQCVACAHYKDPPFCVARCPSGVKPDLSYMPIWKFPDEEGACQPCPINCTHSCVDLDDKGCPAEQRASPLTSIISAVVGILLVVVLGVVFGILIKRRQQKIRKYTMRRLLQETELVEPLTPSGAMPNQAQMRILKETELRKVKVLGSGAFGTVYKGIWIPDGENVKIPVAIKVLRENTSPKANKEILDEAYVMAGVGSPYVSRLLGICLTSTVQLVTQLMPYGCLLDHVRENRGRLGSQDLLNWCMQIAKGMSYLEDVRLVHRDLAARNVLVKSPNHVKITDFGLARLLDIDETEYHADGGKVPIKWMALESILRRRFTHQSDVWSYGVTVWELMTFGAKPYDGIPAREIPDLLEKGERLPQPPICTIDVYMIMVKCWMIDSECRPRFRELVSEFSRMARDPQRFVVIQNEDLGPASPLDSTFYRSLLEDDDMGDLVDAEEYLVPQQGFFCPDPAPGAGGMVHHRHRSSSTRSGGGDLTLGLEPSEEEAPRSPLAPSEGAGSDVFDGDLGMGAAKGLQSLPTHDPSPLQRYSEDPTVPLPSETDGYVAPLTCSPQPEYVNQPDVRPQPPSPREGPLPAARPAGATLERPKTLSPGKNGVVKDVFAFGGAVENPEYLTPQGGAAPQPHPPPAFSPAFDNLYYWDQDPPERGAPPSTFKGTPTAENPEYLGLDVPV
5'-AMP-activated protein kinase catalytic subunit alpha-2 (Homo sapiens), sequence (P54646 whole entry, looked up): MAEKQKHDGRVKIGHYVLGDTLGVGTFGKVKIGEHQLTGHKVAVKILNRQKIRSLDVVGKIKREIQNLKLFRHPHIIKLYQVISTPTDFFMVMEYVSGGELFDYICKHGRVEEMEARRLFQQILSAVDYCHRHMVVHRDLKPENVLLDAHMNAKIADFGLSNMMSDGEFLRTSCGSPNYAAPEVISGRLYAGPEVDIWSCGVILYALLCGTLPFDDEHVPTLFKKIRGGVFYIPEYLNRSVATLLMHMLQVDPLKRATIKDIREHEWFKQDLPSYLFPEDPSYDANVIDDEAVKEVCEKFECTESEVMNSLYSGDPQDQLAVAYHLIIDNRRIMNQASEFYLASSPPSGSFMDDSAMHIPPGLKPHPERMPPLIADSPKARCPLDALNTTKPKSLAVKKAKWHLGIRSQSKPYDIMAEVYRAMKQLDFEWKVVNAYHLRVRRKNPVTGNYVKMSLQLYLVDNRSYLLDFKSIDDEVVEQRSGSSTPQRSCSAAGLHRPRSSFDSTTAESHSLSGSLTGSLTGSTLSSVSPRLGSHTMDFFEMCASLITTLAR

As for `COc1cc2nccc(Oc3ccc(NC(=O)C4(C(=O)Nc5ccc(F)cc5)CC4)cc3)c2cc1OC` [CABOZANTINIB], the result in the data set on MDA-MB-231 was Active.

`Cc1ccc(NC(=O)C2(C(=O)Nc3ccc(Nc4ncc(F)c(-c5cc(F)c6nc(C)n(C(C)C)c6c5)n4)cc3)CC2)cc1`: the inhibition (commonly the percentage by which the read-out fell short of the control) in data set [1] is 36%; in data set [2], 0%; in data set [3] it was 36%; in [4], 76%; in data set [5], 3%; in data set [6] it was 10%. Further, the inhibition in data set [7] was 0%; in data set [8], 49%; in data set [9], 0%; in [13], 0%; in [14] it was 61%; in data set [15], 81%. In addition, the inhibition was found to be 17% in [16], 31% in data set [17] and 77% in data set [18]. For the same molecule, the AUMCt in data set [10] is recorded as 17 mg/L.hr. Besides, the inhibition entry in data set [11] was “Active”. In [12], the IC50 (in general, the point on the concentration scale where inhibition reaches its midpoint) turned out to be 247 nM.
